Published values from different studies.
Protocols differ between the studies behind these lines.
Dhodh: Dihydroorotate dehydrogenase (quinone), mitochondrial (Dhodh, Mus musculus, UniProt O35435)
EPHX2: Bifunctional epoxide hydrolase 2 (EPHX2, Homo sapiens, UniProt P34913)
ESR2: Estrogen receptor beta (ESR2, Homo sapiens, UniProt Q92731)

Structure (SMILES)	target	test	endpoint	value
Cn1nc2c(=O)n(C3CC3)ncc2c1[C@](O)(c1cnc(C(F)(F)F)c(Cl)c1)C(F)(F)F	Dhodh	enzyme activity, inhibitor, absorbance	IC50	> 30000 nM
O=C(Nc1ccc(-c2cccc3ncccc23)cc1)C1CCN(S(=O)(=O)c2ccccc2Cl)CC1	EPHX2	enzyme activity, inhibitor, fluorescence	IC50	1.7 nM
CC[C@@](N)(c1cnc(C(F)(F)F)c(Cl)c1)c1c2ncn(C3CC3)c(=O)c2nn1C	Dhodh	enzyme activity, inhibitor, absorbance	IC50	6700 nM
O=c1c(O)c(-c2ccc(O)c(O)c2)oc2cc(O)ccc12	Dual specificity mitogen-activated protein kinase kinase 4 (MAP2K4, Homo sapiens, UniProt P45985)	enzyme activity, inhibitor, ADP detection	IC50	2900 nM
O=C(Nc1ccc(-c2ccc3ncccc3c2)cc1)C1CCN(S(=O)(=O)c2ccccc2Cl)CC1	EPHX2	enzyme activity, inhibitor, fluorescence	IC50	5.4 nM
C[S+]([O-])CCCCN=C=S (stereo not drawn)	EPHX2	enzyme activity, inhibitor, fluorescence	IC50	3650 nM
C[C@@H]1O[C@@H](O[C@@H]2[C@@H](O)[C@H](OCCc3ccc(O)c(O)c3)O[C@H](CO)[C@H]2OC(=O)/C=C/c2ccc(O)c(O)c2)[C@H](O)[C@H](O)[C@H]1O	Aldo-keto reductase family 1 member B1 (AKR1B1, Homo sapiens, UniProt P15121)	enzyme activity, inhibitor	IC50	1170 nM
N[C@@H](Cc1ccccc1)C(=O)O	Intestinal-type alkaline phosphatase (ALPI, Bos taurus, UniProt P19111)	enzyme activity, inhibitor	IC50	78400 nM
C=CCN=C=S	EPHX2	enzyme activity, inhibitor, fluorescence	IC50	11600 nM
Oc1ccc2c3c(cnc2c1)-c1ccc(C(F)(F)F)cc1O[C@@H]3c1ccc(OCCN2CC(CF)C2)cc1	ESR2	ligand displacement, radioligand	Ki	0.11 nM
O=C1CC[C@H](N2Cc3cc(N4CCN(CC5CCN(c6ccc([C@@H]7c8ccc(O)cc8CC[C@@H]7c7ccccc7)cc6)CC5)CC4)ccc3C2=O)C(=O)N1	ESR2	ligand displacement, radioligand	IC50	5 nM
C[C@H]1CCC[C@@]2(C)CCCC[C@]12O	OR11A1 (Homo sapiens, UniProt Q9GZK7)	cAMP, agonist, luciferase	EC50	28 µM
